pEC50: −log10 of the molar value.
Key:
[1] = Metabolic stability in rat plasma assessed as compound remaining at 100 uM after 4 hrs incubation by LC-MS/MS analysis; format: ADME, cell-free; settings: read-out: Stability
Outline: (§1)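 Test compound (100 µM stock) was added to plasma pre-warmed 5 min at 37°C, mixed by vortex and incubated at 37°C. Samples were taken at 0, 15, 30, 60 and […] and quenched with 2 volumes acetonitrile. After centrifugation at 10,000 rpm for 10 min, the supernatant was analysed by LC-MS/MS. Results are given as % remaining after 4 h; mean ± SD. Enalapril and procaine served as controls.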

[2] = Inhibition of HCV genotype 1b NK5.1 NS5A in infected human Huh 7.5.1 cells assessed as reduction in viral RNA replication incubated for 3 days by luciferase reporter gene assay; design: species or system Hepatitis C virus subtype 1b; settings: Hepatitis C virus, NK5.1, Huh-7.5.1, 72 h
Outline: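 Genotype 1b replicon cells (Huh 7.5.1 carrying NK5.1-Gluc) were cultured 16 h, then given serially diluted compounds for 3 days. Culture media were collected and luciferase activity measured and normalised to mock-treated cells to derive EC50. Cells were maintained in DMEM with 10% heat-inactivated FBS and antibiotics at 37°C, 6.0% CO₂.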

Huh7.5.1 = assay: Cytotoxicity against human Huh7.5.1 cells at 20 uM; format: cell-based
[3] = Inhibition of HCV genotype 2a JFH5a replicon NS5A in infected human Huh 7.5.1 cells assessed as reduction in viral RNA replication incubated for 3 days by luciferase reporter gene assay; design: species or system Hepatitis C virus subtype 2a; settings: Hepatitis C virus, Huh-7.5.1, 72 h
Outline: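 Huh 7.5.1 cells were infected with JFH5a-Rluc-ad34 (a JFH1 genotype 2a derivative with adaptive E2/p7 mutations, Renilla luciferase reporter) cell-culture virus for 3 h. They were then cultured in serially diluted compounds for 3 days. Cells were harvested and Renilla luciferase activity measured, normalised to mock-treated cells, to give EC50.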

[4] = Cmax in rat at 1 mg/kg, iv; format: ADME, organism-based; design: dose 1 mg/kg, route intravenous; settings: in vivo
Rattus norvegicus = assay: Half life in rat at 1 mg/kg, iv; format: ADME, organism-based; settings: in vivo
[5] = Cmax in rat at 10 mg/kg, po; format: ADME, organism-based; design: dose 10 mg/kg, route oral; settings: in vivo
[6] = Half life in rat at 10 mg/kg, po; format: ADME, organism-based; settings: in vivo
Salmonella typhimurium [7] = assay: Mutagenicity in Salmonella typhimurium TA100 assessed as revertant colonies/plate in presence of liver S9 fraction at 1000 ug/plate by Ames test (reference value: 129 +/- 3); format: toxicity; settings: salmonella enterica subsp. enterica serovar typhimurium
[8] = test system: Hepatitis C virus subtype 1b; assay: Inhibition of HCV genotype 1b NK5.1 NS5A in infected human Huh 7.5.1 cells assessed as reduction in viral RNA replication by measuring combination index in presence of NS5B inhibitor sofosbuvir at ED90 incubated for 3 days by luciferase reporter gene assay
Outline: (§2)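 Huh 7.5.1 cells carrying the bicistronic genotype 1b replicon NK5.1-Gluc (secreted Gaussia luciferase) plated at 5 x 10⁴ cells/well. After 16 h they were exposed to inhibitor alone or mixed with sofosbuvir at a constant ratio, serially diluted, for 3 days. Luciferase was read and normalised to mock-treated cells. Combination index at ED50/75/90/95 was obtained by the Chou method.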

[9] = test system: Hepatitis C virus subtype 1b; assay: Inhibition of HCV genotype 1b NK5.1 NS5A in infected human Huh 7.5.1 cells assessed as reduction in viral RNA replication by measuring combination index in presence of NS5B inhibitor sofosbuvir at ED95 incubated for 3 days by luciferase reporter gene assay; outline: as §2
Salmonella typhimurium [10] = assay: Mutagenicity in Salmonella typhimurium TA98 assessed as revertant colonies/plate in absence of liver S9 fraction at 1000 ug/plate by Ames test (reference value: 21 +/- 1); format: toxicity; settings: salmonella enterica subsp. enterica serovar typhimurium
Salmonella typhimurium [11] = assay: Mutagenicity in Salmonella typhimurium TA100 assessed as revertant colonies/plate in absence of liver S9 fraction at 1000 ug/plate by Ames test (reference value: 125 +/- 9); format: toxicity; settings: salmonella enterica subsp. enterica serovar typhimurium
[12] = test system: Hepatitis C virus subtype 1b; assay: Inhibition of HCV genotype 1b NK5.1 NS5A in infected human Huh 7.5.1 cells assessed as reduction in viral RNA replication by measuring combination index in presence of NS5B inhibitor sofosbuvir at ED75 incubated for 3 days by luciferase reporter gene assay; outline: as §2
[13] = Oral bioavailability in rat at 10 mg/kg; format: ADME, organism-based; settings: in vivo
hERG (KCNH2) = hERG (KCNH2) (Homo sapiens, UniProt Q12809); assay: Inhibition of human ERG at 10 uM by fluorescence polarization assay
Salmonella typhimurium [14] = assay: Mutagenicity in Salmonella typhimurium TA98 assessed as revertant colonies/plate in presence of liver S9 fraction at 1000 ug/plate by Ames test (reference value: 25 +/- 3); format: toxicity; settings: salmonella enterica subsp. enterica serovar typhimurium
[15] = test system: Hepatitis C virus subtype 1b; assay: Inhibition of HCV genotype 1b NK5.1 NS5A in infected human Huh 7.5.1 cells assessed as reduction in viral RNA replication by measuring combination index in presence of NS5B inhibitor sofosbuvir at ED50 incubated for 3 days by luciferase reporter gene assay; outline: as §2
[16] = Metabolic stability in human plasma assessed as compound remaining at 100 uM after 4 hrs incubation by LC-MS/MS analysis; format: ADME, cell-free; settings: read-out: Stability; outline: as §1
Salmonella typhimurium [17] = assay: Mutagenicity in Salmonella typhimurium TA98 assessed as revertant colonies/plate in presence of liver S9 fraction at 5000 ug/plate by Ames test (reference value: 1); format: toxicity; settings: salmonella enterica subsp. enterica serovar typhimurium
Salmonella typhimurium [18] = assay: Mutagenicity in Salmonella typhimurium TA100 assessed as revertant colonies/plate in absence of liver S9 fraction at 5000 ug/plate by Ames test (reference value: 7 +/- 2 ); format: toxicity; settings: salmonella enterica subsp. enterica serovar typhimurium
Salmonella typhimurium [19] = assay: Mutagenicity in Salmonella typhimurium TA100 assessed as revertant colonies/plate in presence of liver S9 fraction at 5000 ug/plate by Ames test (reference value: 5 +/- 2 ); format: toxicity; settings: salmonella enterica subsp. enterica serovar typhimurium
Salmonella typhimurium [20] = assay: Mutagenicity in Salmonella typhimurium TA98 assessed as revertant colonies/plate in absence of liver S9 fraction at 5000 ug/plate by Ames test (reference value: 1); format: toxicity; settings: salmonella enterica subsp. enterica serovar typhimurium
Salmonella typhimurium [21] = assay: Mutagenicity in Salmonella typhimurium TA98 assessed as revertant colonies/plate in absence of liver S9 fraction at 1 ug/plate by Ames test (reference value: 21 +/- 1); format: toxicity; settings: salmonella enterica subsp. enterica serovar typhimurium

Chain of hERG (KCNH2) (Q12809 whole entry): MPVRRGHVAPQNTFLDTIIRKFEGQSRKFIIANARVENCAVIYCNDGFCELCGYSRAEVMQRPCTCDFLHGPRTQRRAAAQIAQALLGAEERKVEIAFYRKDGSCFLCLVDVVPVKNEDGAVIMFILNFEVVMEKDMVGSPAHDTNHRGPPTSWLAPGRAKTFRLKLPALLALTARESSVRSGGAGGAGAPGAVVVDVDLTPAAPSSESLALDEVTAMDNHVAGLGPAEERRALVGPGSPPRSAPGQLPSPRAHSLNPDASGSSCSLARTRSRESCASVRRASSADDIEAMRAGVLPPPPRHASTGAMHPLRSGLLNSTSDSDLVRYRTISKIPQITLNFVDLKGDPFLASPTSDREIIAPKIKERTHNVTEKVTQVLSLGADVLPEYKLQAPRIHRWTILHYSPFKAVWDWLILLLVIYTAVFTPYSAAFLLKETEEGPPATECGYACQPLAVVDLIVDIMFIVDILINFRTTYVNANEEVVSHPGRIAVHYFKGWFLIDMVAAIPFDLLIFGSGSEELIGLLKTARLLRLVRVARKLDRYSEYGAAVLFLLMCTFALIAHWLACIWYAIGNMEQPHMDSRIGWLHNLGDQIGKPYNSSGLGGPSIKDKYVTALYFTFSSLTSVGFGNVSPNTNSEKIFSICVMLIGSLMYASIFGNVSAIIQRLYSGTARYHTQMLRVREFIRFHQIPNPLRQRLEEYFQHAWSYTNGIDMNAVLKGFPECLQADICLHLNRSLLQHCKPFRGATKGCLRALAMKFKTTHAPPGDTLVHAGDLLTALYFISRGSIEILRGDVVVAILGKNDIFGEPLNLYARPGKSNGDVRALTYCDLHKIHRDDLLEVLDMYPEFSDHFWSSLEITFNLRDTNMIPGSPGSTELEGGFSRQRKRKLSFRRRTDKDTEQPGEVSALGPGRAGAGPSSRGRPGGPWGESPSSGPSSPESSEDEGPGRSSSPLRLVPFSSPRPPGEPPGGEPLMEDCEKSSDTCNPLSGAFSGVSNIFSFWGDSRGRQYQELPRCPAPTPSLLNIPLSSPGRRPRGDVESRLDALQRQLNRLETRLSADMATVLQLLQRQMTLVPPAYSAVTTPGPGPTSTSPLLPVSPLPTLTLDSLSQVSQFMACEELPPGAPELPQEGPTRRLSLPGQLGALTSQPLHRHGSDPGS

## CCOC(=O)[C@H](CCc1ccccc1)N[C@@H](C)C(=O)N1CCC[C@H]1C(=O)O
[1]
  remaining at 4 h, 100 µM: 0.032%

## COC(=O)N[C@H](C(=O)N1CCC[C@H]1C(=O)Nc1ccc(S(=O)(=O)c2ccc(NC(=O)[C@@H]3CCCN3C(=O)[C@@H](NC(=O)OC)C(C)C)cc2)cc1)C(C)C
[2]
  pEC50: < 4.00
Huh7.5.1
  Activity: > 30 µM

## COC(=O)N[C@@H](C(=O)N1CCC[C@H]1C(=O)Nc1ccc(S(=O)(=O)c2ccc(NC(=O)[C@@H]3CCCN3C(=O)[C@H](NC(=O)OC)C(C)C)cc2)cc1)C(C)C
[2]
  pEC50: < 4.00
Huh7.5.1
  Activity: > 30 µM

## COC(=O)N[C@@H](C(=O)N1CCC[C@H]1C(=O)Nc1ccc(S(=O)(=O)c2ccc(NC(=O)[C@@H]3CCCN3C(=O)[C@H](NC(=O)OC)c3ccccc3)cc2)cc1)c1ccccc1
[2]
  pEC50: 7.44
Huh7.5.1
  Activity: > 30 µM

## COC(=O)N[C@@H](C(=O)N1CCC[C@H]1C(=O)Nc1ccc(OS(=O)(=O)Oc2ccc(NC(=O)[C@@H]3CCCN3C(=O)[C@H](NC(=O)OC)C(C)C)cc2)cc1)C(C)C
[2]
  pEC50: 6.24
Huh7.5.1
  Activity: > 30 µM

## COC(=O)N[C@@H](C(=O)N1CCC[C@H]1C(=O)Nc1cccc(OS(=O)(=O)Oc2cccc(NC(=O)[C@@H]3CCCN3C(=O)[C@H](NC(=O)OC)c3ccccc3)c2C)c1C)c1ccccc1
[2]
  pEC50: 7.64
Huh7.5.1
  Activity: > 30 µM

## COC(=O)N[C@@H](C(=O)N1CCC[C@H]1C(=O)Nc1ccc(C)c(OS(=O)(=O)Oc2cc(NC(=O)[C@@H]3CCCN3C(=O)[C@H](NC(=O)OC)c3ccccc3)ccc2C)c1)c1ccccc1
[3]
  pEC50: 8.65
[2]
  pEC50: 9.96
Huh7.5.1
  Activity: > 30 µM

## COC(=O)N[C@@H](C(=O)N1CCC[C@H]1c1ncc(-c2cccc(OS(=O)(=O)Oc3cccc(-c4cnc([C@@H]5CCCN5C(=O)[C@H](NC(=O)OC)c5ccccc5)[nH]4)c3)c2)[nH]1)c1ccccc1
[3]
  pEC50: 8.00
[2]
  pEC50: 9.44
Huh7.5.1
  Activity: > 30 µM

## COC(=O)N[C@H](C(=O)N1CCC[C@H]1c1ncc(-c2ccc(OS(=O)(=O)Oc3ccc(-c4cnc([C@@H]5CCCN5C(=O)[C@@H](NC(=O)OC)C(C)C)[nH]4)cc3)cc2)[nH]1)C(C)C
[2]
  pEC50: 8.37
Huh7.5.1
  Activity: > 30 µM

## COC(=O)N[C@@H](C(=O)N1CCC[C@H]1C(=O)Nc1cccc(OS(=O)(=O)Oc2cccc(NC(=O)[C@@H]3CCCN3C(=O)[C@H](NC(=O)OC)c3ccccc3)c2)c1)c1ccccc1
[4]
  Cmax: 1960 ng/mL
Rattus norvegicus
  t1/2: 0.51 h
[5]
  Cmax: 14 ng/mL
[3]
  pEC50: 10.70
[6]
  half-life: 1.6 h
Salmonella typhimurium [7]
  Activity: 130
[8]
  CI: 0.949
[2]
  pEC50: 10.70
[9]
  CI: 0.977
Salmonella typhimurium [10]
  Activity: 26
Salmonella typhimurium [11]
  Activity: 126
[12]
  CI: 0.909
[13]
  bioavailability: 0.54%
hERG (KCNH2)
  inhibition at 10 µM: 2.73%
Salmonella typhimurium [14]
  Activity: 29
[1]
  remaining at 4 h, 100 µM: 76.7%
[15]
  CI: 0.872
Huh7.5.1
  Activity: > 30 µM
[16]
  remaining at 4 h, 100 µM: 86.3%

## COC(=O)N[C@@H](C(=O)N1CCC[C@H]1c1ncc(-c2ccc(OS(=O)(=O)Oc3ccc(-c4cnc([C@@H]5CCCN5C(=O)[C@H](NC(=O)OC)c5ccccc5)[nH]4)cc3)cc2)[nH]1)c1ccccc1
[3]
  pEC50: 9.83
[2]
  pEC50: 9.57
Huh7.5.1
  Activity: > 30 µM

## Nc1ccc(OS(=O)(=O)Oc2ccc(N)cc2)cc1
Salmonella typhimurium [17]
  Activity: 1
Salmonella typhimurium [18]
  Activity: 10
Salmonella typhimurium [19]
  Activity: 8
Salmonella typhimurium [20]
  Activity: 1

## COC(=O)N[C@H](C(=O)N1CCC[C@H]1C(=O)Nc1cccc(OS(=O)(=O)Oc2cccc(NC(=O)[C@@H]3CCCN3C(=O)[C@@H](NC(=O)OC)C(C)(C)C)c2)c1)C(C)(C)C
[3]
  pEC50: 9.03
[2]
  pEC50: 10.11
Huh7.5.1
  Activity: > 30 µM

## COC(=O)N[C@H](C(=O)N1CCC[C@H]1c1ncc(-c2cccc(OS(=O)(=O)Oc3cccc(-c4cnc([C@@H]5CCCN5C(=O)[C@@H](NC(=O)OC)C(C)(C)C)[nH]4)c3)c2)[nH]1)C(C)(C)C
[2]
  pEC50: 7.43
Huh7.5.1
  Activity: > 30 µM

## COC(=O)N[C@H](C(=O)N1CCC[C@H]1c1ncc(-c2cccc(OS(=O)(=O)Oc3cccc(-c4cnc([C@@H]5CCCN5C(=O)[C@@H](NC(=O)OC)C(C)C)[nH]4)c3)c2)[nH]1)C(C)C
[4]
  Cmax: 1680 ng/mL
Rattus norvegicus
  t1/2: 0.92 h
[5]
  Cmax: 17 ng/mL
[3]
  pEC50: 9.05
[6]
  half-life: 2.25 h
Salmonella typhimurium [7]
  Activity: 110
[8]
  CI: 1.16
[2]
  pEC50: 10.49
[9]
  CI: 1.25
Salmonella typhimurium [10]
  Activity: 28
Salmonella typhimurium [11]
  Activity: 125
[12]
  CI: 1.06
[13]
  bioavailability: 0.74%
hERG (KCNH2)
  inhibition at 10 µM: 18.7%
Salmonella typhimurium [14]
  Activity: 29
[1]
  remaining at 4 h, 100 µM: 87.2%
[15]
  CI: 0.98
Huh7.5.1
  Activity: > 30 µM
[16]
  remaining at 4 h, 100 µM: 92.6%

## CCN(CC)CCOC(=O)c1ccc(N)cc1 [PROCAINE]
[16]
  remaining at 4 h, 100 µM: 0.003%

## COC(=O)N[C@@H](C(=O)N1CCC[C@H]1C(=O)Nc1ccc(OS(=O)(=O)Oc2ccc(NC(=O)[C@@H]3CCCN3C(=O)[C@H](NC(=O)OC)c3ccccc3)cc2)cc1)c1ccccc1
[2]
  pEC50: 11.00
Huh7.5.1
  Activity: > 30 µM

## COC(=O)N[C@@H](C(=O)N1CCC[C@H]1c1ncc(-c2ccc(OS(=O)(=O)Oc3ccc(-c4cnc([C@@H]5CCCN5C(=O)[C@H](NC(=O)OC)C(C)C)[nH]4)cc3)cc2)[nH]1)C(C)C
[3]
  pEC50: 6.37
[2]
  pEC50: 6.38
Huh7.5.1
  Activity: > 30 µM

## O=[N+]([O-])c1ccc2c(c1)Cc1ccccc1-2 [2-NITROFLUORENE]
Salmonella typhimurium [21]
  Activity: 183
